Compound activity (PubChem)
Sampled rows, rich in hits. Any-hit rate of the full collection: about 3.7%.
Granule exo inh: LAMP-1 surface exposure blockers, TALL-104 cells – cell-based, flow cytometry, MLPCN library, primary screen; TALL-104 LAMP-1 surface exposure; cells stimulated with thapsigargin and PMA; inhibition, % at 10 µM; actives 0.66% (n = 360,000); AID 651702, 2012;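 active = inhibition above about 55%, limit read from the data; inconclusive = no clear call, values can overlap the other calls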
EBI2 block: EBI2 receptor antagonists, beta-arrestin recruitment, primary screen, cell-based, luminescence, 7a,25-OHC stimulation, uHTS. 7a,25-OHC stimulated. actives 0.81% (n = 360,000). inhibition, % at 5 µM. AID 651636, 2012; in the data active = inhibition above about 38%;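 note: enzyme fragment complementation signal reports receptor beta-arrestin coupling in cells; 0% = agonist plus DMSO wells and 100% = wells without agonist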
Myeloid diff MLP: induction of myeloid progenitor differentiation, primary screen, cell-based, flow cytometry, MLPCN library; AID 624256, 2012; calls only at 10 µM; ER-HoxA9 myeloid progenitors, lysozyme-GFP differentiation; actives 1% (n = 360,000);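 active = normalized GFP-positive differentiation at or above the plate's own cutoff, the solvent-only control mean plus 3 SD; inconclusive = no clear call, values can overlap the other calls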;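 note: cells exposed to compound for four days before flow analysis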
MC4R antagonist: MC4R antagonists of cAMP signaling, primary screen, cell-based, TR-FRET, antagonist arm of biased-ligand search. MC4R-expressing cells, MTII-stimulated cAMP, LANCE TR-FRET. inhibition, % at 6.5 µM. AID 540295, 2011. actives 0.48% (n = 360,000). Melanocortin receptor 4 (Homo sapiens), P32245;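 active = inhibition above its plate's cutoff, the mean of tested wells on that plate plus 3 SD, cut at about 29% in these data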;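 note: 0% = Melanotan II alone and 100% = Melanotan II plus saturating MCL0020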
Target sequence (P32245 whole entry, looked up): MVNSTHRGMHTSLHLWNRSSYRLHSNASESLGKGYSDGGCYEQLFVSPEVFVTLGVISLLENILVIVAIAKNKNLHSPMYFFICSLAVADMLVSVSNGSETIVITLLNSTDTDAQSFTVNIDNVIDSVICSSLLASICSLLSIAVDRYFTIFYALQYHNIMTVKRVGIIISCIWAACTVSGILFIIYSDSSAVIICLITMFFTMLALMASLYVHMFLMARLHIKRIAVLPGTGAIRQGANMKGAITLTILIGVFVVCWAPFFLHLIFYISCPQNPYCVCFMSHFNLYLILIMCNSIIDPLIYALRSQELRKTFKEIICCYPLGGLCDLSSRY
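system = U2OS cells with stable human MC4R expression | also added = Melanotan II challenge after compound preincubation | dosing = one concentration, 6.5 µM nominal | incubation = compound 30 min, challenge 1 h, detection 1 h | measured by = TR-FRET with Eu-cAMP and labeled anti-cAMP, 671 nm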
MC4R barr agon: MC4R agonists recruiting beta-arrestin, primary screen, cell-based, luminescence, agonist arm of biased-ligand search; activation, % at 8.9 µM; U2OS MC4R beta-arrestin complementation; percent of melanotan II response, DMSO zero; Melanocortin receptor 4 (Homo sapiens), P32245; actives 0.98% (n = 360,000);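 active = activation above a per-plate cutoff, the mean activation of sample wells on that plate plus 3 SD, cut at about 8% in these data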
An asterisk follows results filed as active.

CCN1/C(=C\C=C\C2=[N+](CC)c3ccccc3C2(C)C)C(C)(C)c2ccccc21 was read as Granule exo inh 85*, EBI2 block 6, MC4R antagonist -11 and MC4R barr agon -1.
CC(=O)OC1CC[C@]2(C#N)[C@H]3CC[C@]4(C)[C@H](C5C=CC(=O)O5)CCC4(O)C3CCC2(O)C1 (stereo not given in full) was read as Granule exo inh -12, EBI2 block -12, Myeloid diff MLP inactive, MC4R antagonist 15 and MC4R barr agon 14*.
Screening COc1cc(/C=C(/C)[N+](=O)[O-])ccc1OCc1ccccc1Cl returned Granule exo inh 85*, EBI2 block 72*, Myeloid diff MLP inconclusive, MC4R antagonist 32* and MC4R barr agon -5.
Screening C[C@@H]1CC[C@H]2[C@@H](C)C(=O)O[C@@H]3O[C@@]4(C)CC[C@@H]1[C@]32OO4 returned Granule exo inh -3, EBI2 block -26, Myeloid diff MLP active, MC4R antagonist 5 and MC4R barr agon -1.
For COC(=O)c1ccc(C(C(=O)NC2CCCCC2)N(CCN2CCOCC2)C(=O)Cc2cccs2)cc1 (stereo not given) the results were Granule exo inh -1, EBI2 block 6, Myeloid diff MLP inactive, MC4R antagonist -10 and MC4R barr agon 1.
`CCCOP(=O)(O)c1c([N+](=O)[O-])cc(C(F)(F)F)cc1[N+](=O)[O-]` (tested in a mixture with another compound) gave Granule exo inh -2, EBI2 block -6, Myeloid diff MLP inactive, MC4R antagonist 6 and MC4R barr agon 1.
Screening COc1ccc(CN2C(=O)C(CC(=O)NCc3ccco3)CC(C(=O)N(C)C)=C2C)cc1 (stereo not given) returned Granule exo inh 5, EBI2 block -8, Myeloid diff MLP inactive, MC4R antagonist 3 and MC4R barr agon 1.
Screening COC(=O)C1=C(c2cccc(OCc3ccccc3)c2)C[C@@H]2CC[C@H]1N2C(=O)NCc1ccc(N(C)C)cc1 returned Granule exo inh 12, EBI2 block 8, Myeloid diff MLP active, MC4R antagonist 13 and MC4R barr agon -1.
COC(=O)C1=C(c2ccc(Cl)c(C(F)(F)F)c2)C[C@@H]2CC[C@H]1N2C(=O)NCc1ccc2c(c1)OCO2 was read as Granule exo inh 76*, EBI2 block 6, Myeloid diff MLP inactive, MC4R antagonist -6 and MC4R barr agon 0.
O=C1NC(=O)N(c2ccc(Cl)cc2)C(=O)/C1=C/c1coc2ccc(O)cc2c1=O was read as Granule exo inh -1, EBI2 block 3, Myeloid diff MLP active, MC4R antagonist -9 and MC4R barr agon 0.
CC(=O)OC1CC(OC2C(O)CC(OC3C(O)CC(OC4CCC5(C)C(CCC6C5CCC5(C)C(C7=CC(=O)OC7)CCC65O)C4)OC3C)OC2C)OC(C)C1OC1OC(CO)C(O)C(O)C1O (stereo not given) was read as Granule exo inh 2, EBI2 block -4, MC4R antagonist -5 and MC4R barr agon 33*.
For COc1cc(C=C2C(=O)NC(=O)NC2=O)ccc1OCc1ccc([N+](=O)[O-])cc1 the results were Granule exo inh -3, EBI2 block 2, Myeloid diff MLP inactive, MC4R antagonist 18 and MC4R barr agon -2.
Oc1ccc(-[n+]2c(-c3ccccc3)cc(-c3ccccc3)cc2-c2ccccc2)cc1 was read as Granule exo inh 28, EBI2 block -4, Myeloid diff MLP inactive, MC4R antagonist 3 and MC4R barr agon 4.
Screening CC1=C[C@@H]2c3cccc4[nH]cc(c34)C[C@H]2N(C)C1 returned Granule exo inh -7, EBI2 block 0, Myeloid diff MLP active, MC4R antagonist -10 and MC4R barr agon 1.
For CC(C)c1ccc(NC(=O)CSc2nnc(OC(=O)N(C)C)n2C2CC2)cc1 the results were Granule exo inh 3, EBI2 block -17, Myeloid diff MLP inactive, MC4R antagonist 10 and MC4R barr agon -2.
For C[C@]12CCC3C(CC[C@H]4C[C@@H](O)CC[C@]34C)C1C[C@@H](O)[C@]2(C)O (stereo not given in full) the results were Granule exo inh -4, EBI2 block -9, Myeloid diff MLP inactive, MC4R antagonist 0 and MC4R barr agon -1.
For CCC(=Nc1ccccc1N)c1c(O)[nH]c(=O)[nH]c1=O the results were Granule exo inh -10, EBI2 block 3, Myeloid diff MLP inactive, MC4R antagonist 3 and MC4R barr agon 0.
For CC1CCC(N2CCN(C(=O)COc3ccccc3)CC2)CC1 (stereo not given) the results were Granule exo inh 9, EBI2 block 32, Myeloid diff MLP inactive, MC4R antagonist 4 and MC4R barr agon -1.
COc1ccc(OC)c(NC2=NCCCS2)c1 was read as Granule exo inh 0, EBI2 block -7, Myeloid diff MLP active, MC4R antagonist 3 and MC4R barr agon -3.
c1ccc(CN2COC3CCCCCC32)cc1 (stereo not given) was read as Granule exo inh -6, EBI2 block -3 and Myeloid diff MLP inactive.
For C/C=C(\C)C(=O)N[C@@H](c1ccccc1)[C@@H](O)C(=O)O[C@H]1C[C@@]2(O)[C@@H](OC(=O)c3ccccc3)C3[C@](C)(C(=O)[C@H](OC(C)=O)C(=C1C)C2(C)C)[C@@H](O)C[C@H]1OC[C@@]31OC(C)=O (stereo not given in full) the results were Granule exo inh -7, EBI2 block -3, Myeloid diff MLP active, MC4R antagonist 8 and MC4R barr agon 1.
`CCOC(=O)NC1CCc2cc(OC)c(OC)c(OC)c2-c2ccc(OC)c(=O)cc21` (stereo not given) gave Granule exo inh -2, EBI2 block -34, MC4R antagonist -24 and MC4R barr agon -1.
For O=C(O)c1cc[c]([Hg][Cl])cc1 the results were Granule exo inh 35, EBI2 block 5, Myeloid diff MLP inactive, MC4R antagonist 70* and MC4R barr agon -2.
